FXIIa inh 1536 – human FXIIa protease inhibitors, primary screen, biochemical, 1536-well | inhibition, % at 5 µM | hit rate 0.3% among 220,000 | purified FXIIa, Boc-QGR-AMC fluorogenic substrate, 2 h | Coagulation factor XII (Homo sapiens), P00748 | AID 800, 2007; in the data active means inhibition above about 40%
m-calpain inh – inhibitors of pig calpain II, primary screen, biochemical, fluorogenic peptide substrate, 1536-well. hit rate 0.37% among 220,000. purified calpain II, 30 min. inhibition, % at 16 µM;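 active means inhibition above about 50%, limit read from the data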
thrombin 1536 – human alpha-thrombin inhibitors, primary screen, counter-screen for coagulation protease inhibitor project, biochemical, 1536-well, fluorogenic AMC substrate | Boc-VPR-AMC fluorogenic substrate cleavage | hit rate 0.26% among 220,000 | Prothrombin (Homo sapiens), P00734 | inhibition, % at 5 µM;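 active means inhibition at or above 40%; inactive means inhibition below 40%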
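Material: human alpha-thrombin enzyme / Medium: pH 7.5 Tris (50 mM) with NaCl 150 mM, Tween 20 0.05% / Compound: single-point dosing at 5 µM, 0.2% DMSO / Incubation: enzyme reaction carried out at room temperature / Detection: AMC fluorescence, 355/460 nm / Read-out basis: percent inhibition scaled between no-compound controls and no-enzyme blanks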
KLK5 inh – human KLK5 protease inhibitors, primary screen, biochemical, 1536-well. hit rate 0.59% among 210,000. AID 873, 2007. recombinant hK5, fluorogenic AMC substrate cleavage. inhibition, % at 5 µM. Kallikrein-5 (Homo sapiens), Q9Y337;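 active means inhibition of 40% or more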
Target sequence (Q9Y337 67-293 limits assumed): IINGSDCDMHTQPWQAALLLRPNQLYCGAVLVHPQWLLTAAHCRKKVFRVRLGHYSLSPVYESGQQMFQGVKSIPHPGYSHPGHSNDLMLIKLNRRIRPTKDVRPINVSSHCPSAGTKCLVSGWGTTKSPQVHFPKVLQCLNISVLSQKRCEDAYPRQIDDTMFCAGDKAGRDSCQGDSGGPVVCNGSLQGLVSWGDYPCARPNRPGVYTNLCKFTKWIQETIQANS
FXIa inh 1536 – human FXIa protease inhibitors, primary screen, biochemical, 1536-well. Coagulation factor XI (Homo sapiens), P03951. purified FXIa, Boc-Glu-Ala-Arg-AMC fluorogenic substrate. inhibition, % at 5 µM. hit rate 0.14% among 220,000;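 active means inhibition of at least 40%; inactive means inhibition below 40%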;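 further: fluorescence of freed AMC excited at 355 nm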
Numbers stand for hits; . = inactive; / = no result shown. The list is not random: actives were taken first. Their share in the collection is about 1.4%.

SMILES	FXIIa inh 1536	m-calpain inh	thrombin 1536	KLK5 inh	FXIa inh 1536
Cc1ccc(-c2csc(/C=C3\SC(C)C(=O)N3CC(=O)Nc3ccccc3F)n2)cc1 (centres undefined)	.	67	.	.	.
COc1ccc(Cn2cccc(NC(=O)Nc3ccc(F)cc3)c2=O)cc1	.	.	.	.	.
Cc1ccc(C)c(NC(=O)C(=O)NCCc2c[nH]c3ccccc23)c1	.	.	.	.	.
CCCCNC(=O)CCn1c(=O)c2ccccc2n(Cc2ccc(Cl)cc2)c1=O	.	.	.	.	.
O=C(NNC(=O)C(Cl)Cl)c1cnn(-c2ccccc2)c1C(F)(F)F	.	.	.	.	.
O=C(c1noc2c1CCc1ccccc1-2)N1CCOCC1	.	.	.	72	.
COc1ccc(C2CC(c3ccccc3)=NN2S(=O)(=O)c2ccccc2)cc1 (centres undefined)	.	.	.	.	.
Cc1cc(C)cc(NC(=O)CSc2nnc(-c3ccccc3C)o2)c1	.	.	.	53.5	.
CCc1nc(OCCN(C)C)c2oc3ccccc3c2n1	.	.	.	43	.
COc1ccc(C(=O)N/C(=C\c2cn(C)c3ccccc23)C(=O)OCC(C)C)cc1	.	.	.	.	.
O=C(O)CC(Cc1ccc(Cl)cc1)C(=O)Nc1ccc([N+](=O)[O-])cc1 (centres undefined)	.	69	.	.	.
CCn1c([N+](=O)[O-])nc2c1c(=O)[nH]c(=O)n2C	.	.	.	.	.
O=C(CSc1nc2ccccc2o1)c1cc2ccccc2oc1=O	.	.	81	.	.
COc1cccc(C(=O)N/N=C/c2ccc(OC3CSC3)cc2)c1	.	.	.	45.4	.
CCCc1cc(-c2n[nH]c(=S)n2CC(C)C)cs1	.	50	.	.	.
CC(C(=O)N1CCN=C1c1ccccc1)N1C(=O)c2ccccc2C1=O (centres undefined)	.	.	.	.	.
Cc1cccc(OCCC(=O)Nc2ccc(C)c(S(=O)(=O)N3CCCCC3)c2)c1	.	55	.	.	.
COc1cccc(NC(=O)N2CCN(c3nnnn3-c3ccccc3)CC2)c1	.	.	.	.	.
O=C(O)Cc1ccccc1C(=O)O	.	.	43.8	.	.
COC(=O)c1c(C)[nH]c(C(C)=O)c1C	.	.	.	.	.
Cc1c(NC(=O)c2ccc(Br)o2)cccc1C(=O)O	45	.	.	.	.
Cc1ccc(CCNC(=O)C2CCC(=O)N2Cc2cccnc2)cc1 (centres undefined)	.	.	.	47	.
O=C(Cn1c(CO)nc2ccccc21)NC1CCCCCC1	.	.	.	.	.
COc1ccc(Cl)cc1NC(=O)Nc1cn(C)nc1C	.	.	.	57	45
CCN1CCN(CC(=O)Nc2cc3c(cc2C(C)=O)OCO3)CC1	.	.	.	.	.
SMILES	FXIIa inh 1536	m-calpain inh	thrombin 1536	KLK5 inh	FXIa inh 1536
COC(=O)C(NC(=O)c1ccco1)(Nc1nc(C)cs1)C(F)(F)F (centres undefined)	54	.	.	.	.
COc1ccccc1C(=O)C1CCCN(Cc2cn[nH]c2C2CCCCC2)C1 (centres undefined)	.	.	.	/	.
Oc1ccc(C[C@@H]2CNC(=S)N2CCCCC2CCCCC2)cc1	.	51	.	.	.
CC(=O)c1ccc(-c2ccc(C(=O)N3CCN(c4ccc(F)cc4)CC3)o2)cc1	.	67.5	.	.	.
Oc1ccc(Cl)cc1/C=C/c1ccc2cccc(O)c2n1	.	.	49	.	.
COc1cccc(CC(=S)N2CCOCC2)c1	.	.	.	.	.
CC(=O)N/C(=C\c1ccccc1)C(=O)OCC(=O)NC(C)C12CC3CC(CC(C3)C1)C2 (centres undefined)	.	.	.	.	.
CCOC(=O)c1[nH]nc2c1C(=O)N(CC)C2=O	.	.	.	.	.
CCN(CC)C(=O)CN1CCN(c2ncccn2)CC1	.	.	.	64	.
Cc1occc(=O)c1OC(=O)Nc1ccc(Cl)c(Cl)c1	.	.	.	47	.
CCN(CC)S(=O)(=O)c1cc(NS(=O)(=O)c2ccccc2)ccc1C	.	56	.	.	.

Screens from PubChem BioAssay.
